The nature of data set [1]: Selectivity index, ratio of CC50 for human TZM-bl cells to EC50 for Human immunodeficiency virus 1 A17 infected in human TZM-bl cells. In kind it is toxicity, cell-based. As to conditions: read-out: Ratio CC50/EC50.
The test system of data set [2] is Human immunodeficiency virus 1. The data set can be described thus: Antiviral activity against NNRTI-resistant Human immunodeficiency virus 1 A17 double mutant infected in human TZM-bl cells assessed decrease in p24 level after 7 days by ELISA. Type of data set: functional, organism-based. As to conditions: Human immunodeficiency virus 1, A17, TZM-bl, 168 h. (In general: ELISA stands for enzyme-linked immunosorbent assay.)

Data set [3] has as its target Human immunodeficiency virus type 1 reverse transcriptase (Human immunodeficiency virus 1, UniProt Q72547). Briefly: Inhibition of HIV1 reverse transcriptase after 1 hr by colorimetric assay. Put shortly:
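Purified recombinant wild-type RT with poly(rA)/oligo(dT)16 template-primer and serial inhibitor concentrations. Incubated 1 h at 37 °C. Incorporated biotin detected with streptavidin-alkaline phosphatase and PNPP (30 min, 37 °C), read colorimetrically.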

Data set [4] can be described thus: Cytotoxicity against human TZM-bl cells. In kind it is cell-based.
Data set [5] addresses Human immunodeficiency virus type 1 reverse transcriptase (Human immunodeficiency virus 1) (UniProt Q72547). The data set can be described thus: Ratio of nevirapine IC50 to compound IC50 for HIV1 reverse transcriptase.
Data set [6] has the same target. The data set can be described thus: Ratio of TNK651 IC50 to compound IC50 for HIV1 reverse transcriptase.
For data set [7], the system named is Human immunodeficiency virus 1. The data set can be described thus: Antiviral activity against Human immunodeficiency virus 1 SF33 infected in human MT4 cells assessed decrease in p24 level after 7 days by ELISA. The note with it: Human immunodeficiency virus 1, SF33, MT4, 168 h. In kind it is functional, organism-based. Put shortly:
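MT4 cells (4×10^4/well) infected with 200 TCID50 of HIV-1 for 2 h at 37 °C, then serial dilutions of compound added. After 7 days at 37 °C, p24 measured in a commercial ELISA.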

Data set [8] concerns Human immunodeficiency virus 1. The data set can be described thus: Antiviral activity against NNRTI-resistant Human immunodeficiency virus 1 harboring reverse transcriptase Y181C mutation infected in human MT4 cells assessed decrease in p24 level after 7 days by ELISA. Type of data set: functional, organism-based. As to conditions: Human immunodeficiency virus 1, MT4, 168 h. Put shortly: (§1)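 MT4 cells (4×10^4/well) were infected with 200 TCID50 HIV-1 and held 2 h at 37 °C, then serially diluted compound was added. […] The K103N and Y181C viruses came from transfecting RT-mutant plasmids into 293T/17 cells.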

The nature of data set [9]: Selectivity index, ratio of CC50 for human MT4 cells to EC50 for Human immunodeficiency virus 1 SF33 infected in human MT4 cells. Type of data set: toxicity, cell-based. The note with it: read-out: Ratio CC50/EC50.
Data set [10] deals with Human immunodeficiency virus 1. The data set can be described thus: Antiviral activity against Human immunodeficiency virus 1 SF33 infected in human TZM-bl cells assessed decrease in p24 level after 7 days by ELISA. The note with it: Human immunodeficiency virus 1, SF33, TZM-bl, 168 h. In kind it is functional, organism-based.
The test system of data set [11] is Human immunodeficiency virus 1. The data set can be described thus: Antiviral activity against NNRTI-resistant Human immunodeficiency virus 1 harboring reverse transcriptase K103N mutation infected in human TZM-bl cells assessed decrease in p24 level after 7 days by ELISA. As to conditions: Human immunodeficiency virus 1, TZM-bl, 168 h. In kind it is functional, organism-based.

Data set [12] can be described thus: Selectivity index, ratio of CC50 for human TZM-bl cells to EC50 for Human immunodeficiency virus 1 SF33 infected in human TZM-bl cells. The note with it: read-out: Ratio CC50/EC50. Type of data set: toxicity, cell-based.
Data set [13] relates to Human immunodeficiency virus 1. The data set can be described thus: Antiviral activity against NNRTI-resistant Human immunodeficiency virus 1 harboring reverse transcriptase K103N mutation infected in human MT4 cells assessed decrease in p24 level after 7 days by ELISA. In kind it is functional, organism-based. As to conditions: Human immunodeficiency virus 1, MT4, 168 h. Put shortly: as §1

Data set [14] in a line: Selectivity index, ratio of CC50 for human MT4 cells to EC50 for Human immunodeficiency virus 1 A17 infected in human MT4 cells. Type of data set: toxicity, cell-based. As to conditions: read-out: Ratio CC50/EC50.
Data set [15] is described as follows: Cytotoxicity against human MT4 cells after 3 days by XTT assay. Type of data set: cell-based. In short, it runs like this:
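Graded compound concentrations added to MT4 cells (5×10^4/well) for 3 days at 37 °C. CCK-8 reagent then added for 4 h at 37 °C to develop the XTT formazan product, and absorbance read at 450 nm. CC50 derived from percent cytotoxicity.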
(Formazan colour is commonly taken as a measure of viable cells.)

Data set [16] relates to Human immunodeficiency virus 1. The data set can be described thus: Antiviral activity against NNRTI-resistant Human immunodeficiency virus 1 harboring reverse transcriptase Y181C mutation infected in human TZM-bl cells assessed decrease in p24 level after 7 days by ELISA. As to conditions: Human immunodeficiency virus 1, TZM-bl, 168 h. Type of data set: functional, organism-based.

The subject of data set [17] is Human immunodeficiency virus 1. Briefly: Antiviral activity against NNRTI-resistant Human immunodeficiency virus 1 A17 double mutant infected in human MT4 cells assessed decrease in p24 level after 7 days by ELISA. Type of data set: functional, organism-based. The note with it: Human immunodeficiency virus 1, A17, MT4, 168 h. Put shortly:
as §1

One molecule from ChEMBL document CHEMBL2331178, “Novel pyridinone derivatives as non-nucleoside reverse transcriptase inhibitors (NNRTIs) with high potency against NNRTI-resistant HIV-1 strains” (J Med Chem, 2013) can be followed below.

The term EC50 denotes the concentration giving half of the maximal effect. By IC50 is commonly meant the concentration needed to halve the response being measured. A low value points to greater potency in that assay. A word on the CC50: it is the concentration at which the toxic effect on the cells reaches its halfway point. High values mean lower toxicity to the cells, low ones greater toxicity to the cells.

Bounds are passed on as bounds.

On to `CC(C)c1c(O[C@H]2CCCC[C@@H]2C)cc(CCc2ccccc2)[nH]c1=O` (racemic), for which the selectivity ratio in [1] is 2160; in [9], above 75000; in [12] it was above 33300; in data set [14], above 3330. Moreover, the half-maximal effective concentration (EC50) turned out to be 0.139 µM in [2]; 0.004 µM in data set [7]; 0.19 µM in data set [8]; 0.009 µM in data set [10]; 0.075 µM in [11]; 0.018 µM in data set [13]. In addition, the concentration giving a half-maximal response (EC50) in data set [16] is 0.063 µM; in data set [17], 0.09 µM. In data set [3], half-maximal inhibition (IC50) required 0.003 µM. The CC50 in [4] was above 300 µM. The values for the Ratio IC50 in [5] and in data set [6] were 1480 and 29, respectively. In data set [15], this molecule showed a CC50 at 72 h above 300 µM.
